This is an account of results in ChEMBL document CHEMBL1126270, “Synthesis of 3-[(2,3-dihydro-1,1,3-trioxo-1,2-benzisothiazol-2-yl)alkyl] 1,4-dihydropyridine-3,5-dicarboxylate derivatives as calcium channel modulators” (J Med Chem, 1992).

Assay [1] concerns Rattus norvegicus. Description: Effect (iv, 100 ug/kg) on systolic blood pressure in anesthetized normotensive rat. Format: functional, Artery. The procedure, abridged: (§1)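 Male Wistar rats, 290 ± 30 g, pentobarbitone anesthesia (70 mg/kg ip), tracheal cannulation. Carotid arterial pressure recorded, dosing via femoral vein. Bolus iv of 0.1 mg/kg in PEG-400 (0.1 mL/kg); effects recorded continuously for 15 min; peak rise in mmHg above basal.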

For assay [2], the species on record is Rattus norvegicus. Description: Compound evaluated for reducing diastolic blood pressure in normotensive rats. The assay is classed as functional, Artery.
Assay [3] is filed under the species Oryctolagus cuniculus. Description: Compound was evaluated for contraction on Electrically driven Rabbit left atria. at 10e-7 M. Format: functional.
Assay [4] deals with Rattus norvegicus. Description: Effect (iv, 100 ug/kg) on diastolic blood pressure in anesthetized normotensive rat. Format: functional, Artery. The procedure, abridged:
as §1

Assay [5] is filed under the species Oryctolagus cuniculus. Description: Compound was evaluated for contraction on Electrically driven Rabbit left atria. at 10e-6 M. Format: functional.
The species named for assay [6] is Oryctolagus cuniculus. Description: Compound was evaluated for contraction on Electrically driven Rabbit left atria. at 10e-8 M. Format: functional.
The species entered for assay [7] is Oryctolagus cuniculus. Description: Blockade of calcium-evoked contractions evaluated in depolarized rabbit aortic strips. As to conditions: Aorta. Format: functional. The procedure, abridged: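 Male New Zealand rabbit thoracic aorta, helicoidal strips, 2.5 g preload, Krebs–bicarbonate, 37 °C, 95% O2/5% CO2, pH 7.4. After 1 h equilibration, depolarized with 35 mM K+; 1.5 mM Ca2+ added 10 min later, repeated until reproducible. Compound at increasing concentrations from 20 min before and during Ca2+ addition; responses normalized to initial tension; IC50 by Finney method.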

The species named for assay [8] is Oryctolagus cuniculus. Description: Maximum contractile force in rabbit aorta strips. The assay is classed as functional. The procedure, abridged: (§2)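 Rabbit aortic strips, after equilibration in Ca2+-free Krebs, switched to buffer with 10 mM K+. Repeated 1.5 mM Ca2+ pulses until reproducible. Increasing compound concentrations each given 10 min before a further 1.5 mM Ca2+ pulse. Maximum contractile force (mg) taken as vasoconstrictor effect; data as mean ± SEM at 10^-6 M.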

For assay [9], the species on record is Oryctolagus cuniculus. Description: Compound was tested in vitro for its effect on maximum contractile force in rabbit aorta strips. Format: functional. In a few lines:
as §2

Assay [10] is filed under the species Rattus norvegicus. Description: Reducing systolic blood pressure in spontaneously hypertensive rats. Format: functional. The conditions noted are these: Artery. In a few lines:
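Conscious SHR trained 2 weeks, warmed at 31 ± 1 °C for 2 h; tail plethysmography SBP, mean of five readings; only rats above 170 mmHg used. After 24 h fasting, 20 mg/kg by gavage in 20% PEG-400/0.5% methylcellulose (10 mL/kg); SBP change read 1 h post-dose, n = 12.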

The species named for assay [11] is Rattus norvegicus. Description: Compound evaluated for reducing diastolic blood pressure spontaneously hypertensive rats. The assay is classed as functional. The conditions noted are these: Artery. In a few lines:
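Male SHR (Okamoto strain, 290 ± 30 g) under sodium pentobarbitone anaesthesia (70 mg/kg ip) with tracheal cannulation. Arterial pressure recorded from the left carotid artery. Bolus iv via right femoral vein in PEG-400 (0.1 mL/kg), cumulative doses of 1, 3, 6, 10, 20 and 30 μg/kg, each followed for 15 min. ED25 for lowering diastolic pressure estimated.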

Assay [12] has as its system Rattus norvegicus. Description: Systolic blood pressure after administration of a single oral dose (20 mg/kg). Format: functional. In a few lines: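 Conscious SHR trained for 2 weeks; systolic pressure by tail plethysmography after 2 h at 31 ± 1 °C, each reading the mean of five determinations. Only rats with basal >170 mmHg were used. After 24 h fasting, dosed by gavage in 20% PEG-400 in 0.5% aqueous methylcellulose (10 mL/kg). % change from basal at 1 h; mean ± SE, n = 12.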

For assay [13], the species on record is Oryctolagus cuniculus. Description: Recovery of the initial contraction of rabbit aortic strips, blocked at 10e-7 M concentration. As to conditions: Aorta.
The species entered for assay [14] is Oryctolagus cuniculus. Description: Inhibition of electrically stimulated rabbit left atria contraction. The assay is classed as functional. The procedure, abridged:
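Rabbit left atria electrically driven (1 Hz, 10 ms, twice threshold voltage), equilibrated 1–1.5 h. Compounds added cumulatively (10^-10–10^-6 M), diluted from DMSO stocks into Krebs–Henseleit, final DMSO <0.1%. Isometric force recorded; IC50 from contractile force relative to initial control values, with 95% confidence limits.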

The species entered for assay [15] is Rattus norvegicus. Description: Duration of action in spontaneously hypertensive rats. The assay is classed as functional. The procedure, abridged: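 Anesthetized (pentobarbitone 70 mg/kg ip) Okamoto SHR, 290 ± 30 g; carotid pressure, femoral vein dosing. Cumulative increasing iv bolus doses of 1, 3, 6, 10, 20, 30 µg/kg in PEG-400 (0.1 mL/kg), each recorded 15 min; ED25 for lowering SBP and DBP and duration of hypotensive action estimated.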

For assay [16], the species on record is Rattus norvegicus. Description: Compound evaluated for reducing diastolic blood pressure normotensive rats. The assay is classed as functional, Artery.

Each structure is given as a SMILES string. Bounds are passed on as bounds.

By IC50 is commonly meant the point on the concentration scale where inhibition reaches its midpoint. In turn, `CC1=NC(C)=C(C(=O)OCCN2C(=O)c3ccccc3S2(=O)=O)C(c2cccc([N+](=O)[O-])c2)/C1=C(\O)OCC1CCCCO1` (configuration not stated) registered an SBP in the assay with Rattus norvegicus [1] of 58.1. Further, the DBP change in the assay filed under Rattus norvegicus [2] was 40%. Besides, the Contraction is given as 129.6% in the assay listed under Oryctolagus cuniculus [3], 141.2% in the assay listed under Oryctolagus cuniculus [5] and 114% in the assay filed under Oryctolagus cuniculus [6]. In the assay on Rattus norvegicus [4], the DBP is recorded as 40. Moreover, in the assay listed under Oryctolagus cuniculus [7], the IC50 was more than 1000 nM. Further, the Max contractile force in the assay filed under Oryctolagus cuniculus [8] is 1940 mg. Also, the Max contractile activity in the assay listed under Oryctolagus cuniculus [9] was 1940 mg.

For `COC(=O)C1=C(C)NC(C)=C(C(=O)OC)C1c1ccccc1[N+](=O)[O-]` [NIFEDIPINE], the ED25 in the assay listed under Rattus norvegicus [10] was 0.033 mg/kg; in the assay filed under Rattus norvegicus [11], 0.031 mg/kg. The SBP change in the assay with Rattus norvegicus [12] is given as 35%. The same molecule gave a Recovery in the assay listed under Oryctolagus cuniculus [13] of 71.6%. The molecule further registered an IC50 in the assay filed under Oryctolagus cuniculus [14] of 113 nM. In the assay listed under Rattus norvegicus [15], this molecule came in with a Duration of 3 min.

As to `COC(=O)C1=C(C)NC(C)=C([N+](=O)[O-])C1c1ccccc1C(F)(F)F` (configuration not stated), in the assay with Rattus norvegicus [1], the SBP is 100. The values for the Contraction in the assay filed under Oryctolagus cuniculus [3], in the assay filed under Oryctolagus cuniculus [5] and in the assay listed under Oryctolagus cuniculus [6] were 232.2%, 471.4% and 97.8%, respectively. The molecule also registered a DBP with Rattus norvegicus [4] of 53.3. In the assay listed under Rattus norvegicus [16], this molecule yielded a DBP change of 53.3%. In addition, the Max contractile force in the assay listed under Oryctolagus cuniculus [8] was found to be 2570 mg.
